Test results taken from ChEMBL document CHEMBL3774372, “Design, physico-chemical properties and biological evaluation of some new N-[(phenoxy)alkyl]- and N-{2-[2-(phenoxy)ethoxy]ethyl}aminoalkanols as anticonvulsant agents” (Bioorg Med Chem, 2016).
The source made the active and inactive calls.

What was measured:
[1] = Displacement of [3H]D888 from rat cerebral cortex L-type calcium channel verapamil binding site; type: tissue-based
Mus musculus [2] = test: Anticonvulsant activity in mouse assessed as protection against maximal electric shock-induced seizures at 100 mg/kg, ip measured after […]; type: functional, organism-based
Mus musculus [3] = test: Anticonvulsant activity in mouse assessed as protection against 6 Hz psychomotor seizure at 50 mg/kg, ip after 0.5 hrs; type: functional, organism-based
How it was run: (§1)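 Suspension in 0.5% methylcellulose given ip to mice; corneal stimulation with 0.2 ms monopolar rectangular pulses at 6 Hz for 3 s from a constant current device, mice restrained then released to observation cage. Protected if normal exploratory behaviour resumed within 10 s of stimulation. Scored as protected/tested, 4 mice per group.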

Mus musculus [4] = test: Anticonvulsant activity in mouse assessed as protection against 6 Hz psychomotor seizure at 50 mg/kg, ip after 1 hr; type: functional, organism-based; how it was run: as §1
Mus musculus [5] = test: Anticonvulsant activity in mouse assessed as protection against 6 Hz psychomotor seizure at 50 mg/kg, ip after 2 hrs; type: functional, organism-based; how it was run: as §1
Mus musculus [6] = test: Anticonvulsant activity in mouse assessed as protection against 6 Hz psychomotor seizure at 50 mg/kg, ip after 4 hrs; type: functional, organism-based; how it was run: as §1
Mus musculus [7] = test: Neurotoxicity in mouse at 50 mg/kg, ip after 0.5 hrs by rotarod test; type: toxicity, organism-based; conditions: in vivo
How it was run: (§2)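 Mice were dosed ip with compound suspended in 0.5% methylcellulose. Rotarod: a 1 in. knurled rod turning at 6 rpm. Neurotoxicity was scored as failure to stay on the rod for at least 1 min in each of three trials. Results are given as the number of animals affected out of the number tested.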

Mus musculus [8] = test: Neurotoxicity in mouse at 50 mg/kg, ip after 1 hr by rotarod test; type: toxicity, organism-based; conditions: in vivo; how it was run: as §2
Mus musculus [9] = test: Neurotoxicity in mouse at 50 mg/kg, ip after 2 hrs by rotarod test; type: toxicity, organism-based; conditions: in vivo; how it was run: as §2
Mus musculus [10] = test: Neurotoxicity in mouse at 50 mg/kg, ip after 4 hrs by rotarod test; type: toxicity, organism-based; conditions: in vivo; how it was run: as §2
Mus musculus [11] = test: Neurotoxicity in mouse at 100 mg/kg, ip after […] by rotarod test; type: toxicity, organism-based; conditions: in vivo
Mus musculus [12] = test: Anticonvulsant activity in mouse assessed as protection against maximal electric shock-induced seizures at 100 mg/kg, ip measured after 0.5 hrs; type: functional, organism-based
How it was run: (§3)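 Mice dosed ip with suspension in 0.5% methylcellulose; maximal electroshock applied at the listed time after dosing. Protection = abolition of hindlimb tonic extension component of seizure; reported as animals protected/animals tested.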

Mus musculus [13] = test: Anticonvulsant activity in mouse assessed as protection against maximal electric shock-induced seizures at 100 mg/kg, ip measured after 1 hr; type: functional, organism-based; how it was run: as §3
Mus musculus [14] = test: Anticonvulsant activity in mouse assessed as protection against maximal electric shock-induced seizures at 100 mg/kg, ip measured after 4 hrs; type: functional, organism-based; how it was run: as §3
Mus musculus [15] = test: Neurotoxicity in mouse at 100 mg/kg, ip after 0.5 hrs by rotarod test; type: toxicity, organism-based; conditions: in vivo; how it was run: as §2
Mus musculus [16] = test: Neurotoxicity in mouse at 100 mg/kg, ip after 1 hr by rotarod test; type: toxicity, organism-based; conditions: in vivo; how it was run: as §2
Mus musculus [17] = test: Neurotoxicity in mouse at 100 mg/kg, ip after 4 hrs by rotarod test; type: toxicity, organism-based; conditions: in vivo; how it was run: as §2
Rattus norvegicus [18] = test: Anticonvulsant activity in rat assessed as protection against maximal electric shock-induced seizures at 30 mg/kg, po measured after 0.5 hrs; type: functional, organism-based
How it was run: (§4)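 Rats dosed ip or orally as 0.5% methylcellulose suspension; maximal electroshock at listed time. Protection = abolition of hindlimb tonic extension; 4 rats per group, scored protected/tested.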

Rattus norvegicus [19] = test: Anticonvulsant activity in rat assessed as protection against maximal electric shock-induced seizures at 30 mg/kg, po measured after 1 hr; type: functional, organism-based; how it was run: as §4
Mus musculus [20] = test: Anticonvulsant activity in mouse assessed as protection against maximal electric shock-induced seizures at 3 mg/kg, ip measured after 0.5 hrs; type: functional, organism-based; how it was run: as §3
Rattus norvegicus [21] = test: Anticonvulsant activity in rat assessed as protection against maximal electric shock-induced seizures at 30 mg/kg, po measured after 2 hrs; type: functional, organism-based; how it was run: as §4
Rattus norvegicus [22] = test: Anticonvulsant activity in rat assessed as protection against maximal electric shock-induced seizures at 30 mg/kg, po measured after 4 hrs; type: functional, organism-based; how it was run: as §4
Rattus norvegicus [23] = test: Neurotoxicity in rat at 30 mg/kg, po after […] by rotarod test; type: toxicity, organism-based; conditions: in vivo
Rattus norvegicus [24] = test: Neurotoxicity in rat at 30 mg/kg, po after 0.5 hrs by rotarod test; type: toxicity, organism-based; conditions: in vivo
Rattus norvegicus [25] = test: Neurotoxicity in rat at 30 mg/kg, po after 1 hr by rotarod test; type: toxicity, organism-based; conditions: in vivo
Rattus norvegicus [26] = test: Neurotoxicity in rat at 30 mg/kg, po after 2 hrs by rotarod test; type: toxicity, organism-based; conditions: in vivo
Rattus norvegicus [27] = test: Neurotoxicity in rat at 30 mg/kg, po after 4 hrs by rotarod test; type: toxicity, organism-based; conditions: in vivo
Mus musculus [28] = test: Anticonvulsant activity in mouse assessed as protection against maximal electric shock-induced seizures at 10 mg/kg, ip measured after 0.5 hrs; type: functional, organism-based; how it was run: as §3
Mus musculus [29] = test: Anticonvulsant activity in mouse assessed as protection against maximal electric shock-induced seizures at 30 mg/kg, ip measured after 0.5 hrs; type: functional, organism-based; how it was run: as §3
Mus musculus [30] = test: Anticonvulsant activity in mouse assessed as protection against maximal electric shock-induced seizures at 30 mg/kg, ip measured after 4 hrs; type: functional, organism-based; how it was run: as §3
Mus musculus [31] = test: Neurotoxicity in mouse at 10 mg/kg, ip after 0.5 hrs by rotarod test; type: toxicity, organism-based; conditions: in vivo; how it was run: as §2
Mus musculus [32] = test: Neurotoxicity in mouse at 3 mg/kg, ip after 0.5 hrs by rotarod test; type: toxicity, organism-based; conditions: in vivo; how it was run: as §2
Mus musculus [33] = test: Anticonvulsant activity in mouse assessed as protection against subcutaneous pentylenetetrazol-induced seizures at 30 mg/kg, ip measured after 0.5 hrs; type: functional, organism-based
How it was run: (§5)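 Mice dosed ip as 0.5% methylcellulose suspension; pentylenetetrazole 85 mg/kg in 0.9% NaCl injected subcutaneously into posterior midline, animals watched at least 30 min. Protection = no threshold seizure (single clonic spasm episode lasting ≥5 s); scored protected/tested.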

Mus musculus [34] = test: Anticonvulsant activity in mouse assessed as protection against subcutaneous pentylenetetrazol-induced seizures at 30 mg/kg, ip measured after 4 hrs; type: functional, organism-based; how it was run: as §5
Mus musculus [35] = test: Neurotoxicity in mouse at 30 mg/kg, ip after 0.5 hrs by rotarod test; type: toxicity, organism-based; conditions: in vivo; how it was run: as §2
Mus musculus [36] = test: Neurotoxicity in mouse at 30 mg/kg, ip after 4 hrs by rotarod test; type: toxicity, organism-based; conditions: in vivo; how it was run: as §2
Mus musculus [37] = test: Neurotoxicity in mouse at 300 mg/kg, ip after 0.5 hrs by rotarod test; type: toxicity, organism-based; conditions: in vivo; how it was run: as §2
Rattus norvegicus [38] = test: Anticonvulsant activity in rat assessed as protection against maximal electric shock-induced seizures at 30 mg/kg, po measured after […]; type: functional, organism-based
Vibrio harveyi [39] = test: Mutagenicity in Vibrio harveyi BB7 assessed as number of colonies after 48 hrs (reference value: 13 to 14 no_unit); type: ADME, organism-based; conditions: in vivo
How it was run: (§6)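 Vibrio harveyi mutagenicity test: test compound was added to exponentially growing cultures (A600 = 0.1, 30 °C) and grown to OD600 0.3–0.4. Then 5 × 10^6 cells were plated on BOSS agar with neomycin (final 100 µg/mL) and incubated 48 h at 30 °C. Neomycin-resistant colonies were counted. Triplicate; controls were water, DMSO and NQNO 40 ng/mL.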

Vibrio harveyi [40] = test: Mutagenicity in Vibrio harveyi BB7X assessed as number of colonies after 48 hrs (reference value: 15 to 16 no_unit); type: ADME, organism-based; conditions: in vivo; how it was run: as §6
Vibrio harveyi [41] = test: Mutagenicity in Vibrio harveyi BB7M assessed as number of colonies after 48 hrs (reference value: 13 to 14 no_unit); type: ADME, organism-based; conditions: in vivo; how it was run: as §6
Vibrio harveyi [42] = test: Mutagenicity in Vibrio harveyi BB7XM assessed as number of colonies after 48 hrs (reference value: 14 no_unit); type: ADME, organism-based; conditions: in vivo; how it was run: as §6
Vibrio harveyi [43] = test: Antimutagenic activity against Vibrio harveyi BB7 assessed as inhibition of NQNO-induced mutagenicity after 48 hrs; type: functional
How it was run: (§7)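 V. harveyi cultures grown exponentially to A600 0.1 at 30 °C, exposed to test compound for 15 min, then to NQNO, and grown on to A600 0.3–0.4. 5 × 10⁶ cells plated on BOSS agar with neomycin (100, final). Neomycin-resistant colonies counted after 48 h at 30 °C. Result given as % inhibition of NQNO mutagenicity; three independent repeats.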

Vibrio harveyi [44] = test: Antimutagenic activity against Vibrio harveyi BB7X assessed as inhibition of NQNO-induced mutagenicity after 48 hrs; type: functional; how it was run: as §7
Vibrio harveyi [45] = test: Antimutagenic activity against Vibrio harveyi BB7M assessed as inhibition of NQNO-induced mutagenicity after 48 hrs; type: functional; how it was run: as §7
Vibrio harveyi [46] = test: Antimutagenic activity against Vibrio harveyi BB7XM assessed as inhibition of NQNO-induced mutagenicity after 48 hrs; type: functional; how it was run: as §7

COc1ccc(CCN(C)CCCC(C#N)(c2cc(OC)c(OC)c(OC)c2)C(C)C)cc1OC (configuration not stated) [GALLOPAMIL]
IC50 [1]: 15 nM

Cc1cccc(OCCN[C@@H]2CCCC[C@H]2O)c1C (racemic)
Activity (Mus musculus [2]): Active | Activity (Mus musculus [3]): inactive | Activity (Mus musculus [4]): inactive | Activity (Mus musculus [5]): inactive | Activity (Mus musculus [6]): inactive | Activity (Mus musculus [7]): Non-toxic | Activity (Mus musculus [8]): Non-toxic | Activity (Mus musculus [9]): Non-toxic | Activity (Mus musculus [10]): Non-toxic | Activity (Mus musculus [11]): Toxic | Activity (Mus musculus [12]): Active | Activity (Mus musculus [13]): Active | Activity (Mus musculus [14]): inactive | Activity (Mus musculus [15]): Toxic | Activity (Mus musculus [16]): Toxic | Activity (Mus musculus [17]): Non-toxic

CC[C@@H](CO)NCCOCCOc1c(C)cccc1C
Activity (Rattus norvegicus [18]): inactive | Activity (Rattus norvegicus [19]): inactive | Activity (Mus musculus [20]): inactive | Activity (Rattus norvegicus [21]): inactive | Activity (Rattus norvegicus [22]): inactive | Activity (Rattus norvegicus [23]): Non-toxic | Activity (Rattus norvegicus [24]): Non-toxic | Activity (Rattus norvegicus [25]): Non-toxic | Activity (Rattus norvegicus [26]): Non-toxic | Activity (Rattus norvegicus [27]): Non-toxic | Activity (Mus musculus [28]): inactive | Activity (Mus musculus [29]): Active | Activity (Mus musculus [30]): inactive | Activity (Mus musculus [31]): Non-toxic | Activity (Mus musculus [32]): Non-toxic | Activity (Mus musculus [33]): inactive | Activity (Mus musculus [34]): inactive | Activity (Mus musculus [35]): Non-toxic | Activity (Mus musculus [36]): Non-toxic | Activity (Mus musculus [15]): Toxic | Activity (Mus musculus [37]): Toxic | Activity (Rattus norvegicus [38]): inactive | Activity (Vibrio harveyi [39]): 28 | Activity (Vibrio harveyi [40]): 27 | Activity (Vibrio harveyi [41]): 26 | Activity (Vibrio harveyi [42]): 22 | inhibition (INH) (Vibrio harveyi [43]): 88% | inhibition (INH) (Vibrio harveyi [44]): 22% | inhibition (INH) (Vibrio harveyi [45]): 52% | inhibition (INH) (Vibrio harveyi [46]): 15%
